# According to ChEMBL document CHEMBL1629686, “Substrate selectivity and a novel role in inhibitor discrimination by residue 237 in the KPC-2 beta-lactamase” (Antimicrob Agents Chemother, 2010):
# Tests used:
# Escherichia coli [1] = assay: Antimicrobial activity against Escherichia coli DH10B harboring beta-lactamase KPC-2 T237W mutant by agar dilution method; format: functional; details: K-12 DH10B
# How it was run: (§1)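 LB agar dilution MICs followed CLSI criteria, with inocula applied by Steers replicator. […] Piperacillin-tazobactam was tested at an 8:1 ratio. Wild-type and mutant blaKPC-2 were carried on pBC SK(+), or wild type on pBR322-catI, in E. coli DH10B.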
# Klebsiella pneumoniae [2] = assay: Selectivity index, Ratio of Kcat/Km for Klebsiella pneumoniae 1534 beta-lactamase KPC-2 T237S mutant to ratio of Kcat/Km for Klebsiella pneumoniae 1534 beta-lactamase KPC-2 by spectrophotometric analysis
# How it was run: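 Kinetics used purified enzymes in 10 mM PBS, pH 7.4, room temperature, with 10 nM enzyme and substrate in excess. Km and Vmax came from a Michaelis-Menten fit. kcat/Km of the variant was compared with wild type as ΔΔG = −RT ln of the kcat/Km ratio.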
# Escherichia coli [3] = assay: Antimicrobial activity against Escherichia coli DH10B harboring plasmid pBR322-catI carrying beta-lactamase KPC-2 by agar dilution method; format: functional; details: K-12 DH10B; how it was run: as §1
# Escherichia coli [4] = assay: Antimicrobial activity against Escherichia coli DH10B harboring beta-lactamase KPC-2 T237S mutant by agar dilution method; format: functional; details: K-12 DH10B; how it was run: as §1
# Escherichia coli [5] = assay: Antimicrobial activity against Escherichia coli DH10B harboring beta-lactamase KPC-2 T237D mutant by agar dilution method; format: functional; details: K-12 DH10B; how it was run: as §1
# Escherichia coli [6] = assay: Antimicrobial activity against Escherichia coli DH10B harboring plasmid pBC SK(+) carrying wild type beta-lactamase KPC-2 by agar dilution method; format: functional; details: K-12 DH10B; how it was run: as §1
# Klebsiella pneumoniae [7] = assay: Activity of Klebsiella pneumoniae 1534 beta-lactamase KPC-2 T237A mutant by spectrophotometric analysis
# How it was run: (§2)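 Purified KPC-2 variant enzymes (periplasmic lysate from E. coli, preparative isoelectric focusing). Hydrolysis followed by diode-array spectrophotometry in 10 mM PBS, pH 7.4, room temperature. Enzyme at 10 nM with substrate in molar excess for pseudo-first-order conditions. Vmax and Km came from a nonlinear least-squares Michaelis-Menten fit.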
# Klebsiella pneumoniae [8] = assay: Activity of Klebsiella pneumoniae 1534 beta-lactamase KPC-2 T237S mutant by spectrophotometric analysis; how it was run: as §2
# Klebsiella pneumoniae [9] = assay: Ratio of Kcat/Km for Klebsiella pneumoniae 1534 beta-lactamase KPC-2 T237A mutant by spectrophotometric analysis; how it was run: as §2
# Klebsiella pneumoniae [10] = assay: Ratio of Kcat/Km for Klebsiella pneumoniae 1534 beta-lactamase KPC-2 T237S mutant by spectrophotometric analysis; how it was run: as §2
# Klebsiella pneumoniae [11] = assay: Antimicrobial activity against Klebsiella pneumoniae 1534 expressing beta-lactamase KPC-2 by agar dilution method; format: functional
# How it was run: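 MICs were determined by LB agar dilution following CLSI criteria, with a Steers replicator. […] Piperacillin-tazobactam was kept at an 8:1 ratio.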
# Escherichia coli [12] = assay: Antimicrobial activity against Escherichia coli DH10B harboring beta-lactamase KPC-2 T237K mutant by agar dilution method; format: functional; details: K-12 DH10B; how it was run: as §1
# Escherichia coli [13] = assay: Antimicrobial activity against Escherichia coli DH10B harboring beta-lactamase KPC-2 T237G mutant by agar dilution method; format: functional; details: K-12 DH10B; how it was run: as §1
# Escherichia coli [14] = assay: Antimicrobial activity against Escherichia coli DH10B by agar dilution method; format: functional; details: K-12 DH10B; how it was run: as §1
# Escherichia coli [15] = assay: Antimicrobial activity against Escherichia coli DH10B harboring beta-lactamase KPC-2 T237Q mutant by agar dilution method; format: functional; details: K-12 DH10B; how it was run: as §1
# Escherichia coli [16] = assay: Antimicrobial activity against Escherichia coli DH10B harboring beta-lactamase KPC-2 T237E mutant by agar dilution method; format: functional; details: K-12 DH10B; how it was run: as §1
# Escherichia coli [17] = assay: Antimicrobial activity against Escherichia coli DH10B harboring beta-lactamase KPC-2 T237R mutant by agar dilution method; format: functional; details: K-12 DH10B; how it was run: as §1
# Escherichia coli [18] = assay: Antimicrobial activity against Escherichia coli DH10B harboring beta-lactamase KPC-2 T237H mutant by agar dilution method; format: functional; details: K-12 DH10B; how it was run: as §1
# Escherichia coli [19] = assay: Antimicrobial activity against Escherichia coli DH10B harboring beta-lactamase KPC-2 T237N mutant by agar dilution method; format: functional; details: K-12 DH10B; how it was run: as §1
# Escherichia coli [20] = assay: Antimicrobial activity against Escherichia coli DH10B harboring beta-lactamase KPC-2 T237F mutant by agar dilution method; format: functional; details: K-12 DH10B; how it was run: as §1
# Escherichia coli [21] = assay: Antimicrobial activity against Escherichia coli DH10B harboring plasmid […] by agar dilution method; format: functional; details: K-12 DH10B; how it was run: as §1
# Escherichia coli [22] = assay: Antimicrobial activity against Escherichia coli DH10B harboring beta-lactamase KPC-2 T237Y mutant by agar dilution method; format: functional; details: K-12 DH10B; how it was run: as §1
# Escherichia coli [23] = assay: Antimicrobial activity against Escherichia coli DH10B harboring beta-lactamase KPC-2 T237L mutant by agar dilution method; format: functional; details: K-12 DH10B; how it was run: as §1
# Escherichia coli [24] = assay: Antimicrobial activity against Escherichia coli DH10B harboring beta-lactamase KPC-2 T237A mutant by agar dilution method; format: functional; details: K-12 DH10B; how it was run: as §1
# Escherichia coli [25] = assay: Antimicrobial activity against Escherichia coli DH10B harboring beta-lactamase KPC-2 T237C mutant by agar dilution method; format: functional; details: K-12 DH10B; how it was run: as §1
# Escherichia coli [26] = assay: Antimicrobial activity against Escherichia coli DH10B harboring beta-lactamase KPC-2 T237M mutant by agar dilution method; format: functional; details: K-12 DH10B; how it was run: as §1
# Escherichia coli [27] = assay: Antimicrobial activity against Escherichia coli DH10B harboring beta-lactamase KPC-2 T237V mutant by agar dilution method; format: functional; details: K-12 DH10B; how it was run: as §1
# Escherichia coli [28] = assay: Antimicrobial activity against Escherichia coli DH10B harboring beta-lactamase KPC-2 T237P mutant by agar dilution method; format: functional; details: K-12 DH10B; how it was run: as §1
# Escherichia coli [29] = assay: Antimicrobial activity against Escherichia coli DH10B harboring beta-lactamase KPC-2 T237I mutant by agar dilution method; format: functional; details: K-12 DH10B; how it was run: as §1
smiles,measurement,setting,value
C[C@@H](O)[C@H]1C(=O)N2C(C(=O)O)=C(SCCNC=N)C[C@H]12 [IMIPENEM ANHYDROUS],MIC,Escherichia coli [1],0.25 mg/L
same,fold change (FC),Klebsiella pneumoniae [2],2.7
same,MIC,Escherichia coli [3],8 mg/L
same,MIC,Escherichia coli [4],1 mg/L
same,MIC,Escherichia coli [5],0.25 mg/L
same,MIC,Escherichia coli [6],0.5 mg/L
same,Km,Klebsiella pneumoniae [7],31 µM
same,kcat,Klebsiella pneumoniae [7],6.8 s⁻¹
same,Km,Klebsiella pneumoniae [8],21 µM
same,kcat,Klebsiella pneumoniae [8],21 s⁻¹
same,kcat/Km,Klebsiella pneumoniae [9],220000 M⁻¹ s⁻¹
same,kcat/Km,Klebsiella pneumoniae [10],1e+06 M⁻¹ s⁻¹
same,MIC,Klebsiella pneumoniae [11],8 mg/L
C[C@@H](O)[C@H]1C(=O)N2C(C(=O)O)=C(S[C@@H]3CN[C@H](C(=O)N(C)C)C3)[C@H](C)[C@H]12 [MEROPENEM],MIC,Escherichia coli [12],0.06 mg/L
same,MIC,Escherichia coli [13],0.06 mg/L
same,MIC,Escherichia coli [14],0.06 mg/L
same,MIC,Escherichia coli [1],0.06 mg/L
same,MIC,Escherichia coli [3],2 mg/L
same,MIC,Escherichia coli [15],0.06 mg/L
same,MIC,Escherichia coli [4],0.5 mg/L
same,MIC,Escherichia coli [5],0.06 mg/L
same,MIC,Escherichia coli [16],0.06 mg/L
same,MIC,Escherichia coli [17],0.06 mg/L
same,MIC,Escherichia coli [18],0.06 mg/L
same,MIC,Escherichia coli [6],0.25 mg/L
same,MIC,Escherichia coli [19],0.06 mg/L
same,MIC,Escherichia coli [20],0.06 mg/L
same,MIC,Escherichia coli [21],0.06 mg/L
same,MIC,Escherichia coli [22],0.06 mg/L
same,MIC,Escherichia coli [23],0.06 mg/L
same,MIC,Escherichia coli [24],0.06 mg/L
same,MIC,Escherichia coli [25],0.06 mg/L
same,MIC,Escherichia coli [26],0.06 mg/L
same,MIC,Escherichia coli [27],0.06 mg/L
same,MIC,Escherichia coli [28],0.06 mg/L
same,MIC,Escherichia coli [29],0.06 mg/L
same,MIC,Klebsiella pneumoniae [11],4 mg/L
